In ChEMBL document CHEMBL1151692, “Substituted hippurates and hippurate analogs as substrates and inhibitors of peptidylglycine alpha-hydroxylating monooxygenase (PHM)” (Bioorg Med Chem, 2008):
Where a SMILES comes first, the peptide text is derived from it. [ ]: non-standard residue; d: D form. The star is where a group is joined. Dansyl = CN(C)c1cccc2c(S(=O)(=O)*)cccc12; pGlu = O=C1CC[C@@H](C(=O)O)N1; Boc = CC(C)(C)OC(=O)*; Bz = O=C(c1ccccc1)*; ClAc = O=C(CCl)*

Tests used:
[1] = target: T1, Peptidylglycine alpha-amidating monooxygenase (Rattus norvegicus) (UniProt P14925); assay: Ratio of Vm(app) to Km(app) for rat recombinant peptidylglycine alpha-amidating monooxygenase
T1 sequence (whole entry): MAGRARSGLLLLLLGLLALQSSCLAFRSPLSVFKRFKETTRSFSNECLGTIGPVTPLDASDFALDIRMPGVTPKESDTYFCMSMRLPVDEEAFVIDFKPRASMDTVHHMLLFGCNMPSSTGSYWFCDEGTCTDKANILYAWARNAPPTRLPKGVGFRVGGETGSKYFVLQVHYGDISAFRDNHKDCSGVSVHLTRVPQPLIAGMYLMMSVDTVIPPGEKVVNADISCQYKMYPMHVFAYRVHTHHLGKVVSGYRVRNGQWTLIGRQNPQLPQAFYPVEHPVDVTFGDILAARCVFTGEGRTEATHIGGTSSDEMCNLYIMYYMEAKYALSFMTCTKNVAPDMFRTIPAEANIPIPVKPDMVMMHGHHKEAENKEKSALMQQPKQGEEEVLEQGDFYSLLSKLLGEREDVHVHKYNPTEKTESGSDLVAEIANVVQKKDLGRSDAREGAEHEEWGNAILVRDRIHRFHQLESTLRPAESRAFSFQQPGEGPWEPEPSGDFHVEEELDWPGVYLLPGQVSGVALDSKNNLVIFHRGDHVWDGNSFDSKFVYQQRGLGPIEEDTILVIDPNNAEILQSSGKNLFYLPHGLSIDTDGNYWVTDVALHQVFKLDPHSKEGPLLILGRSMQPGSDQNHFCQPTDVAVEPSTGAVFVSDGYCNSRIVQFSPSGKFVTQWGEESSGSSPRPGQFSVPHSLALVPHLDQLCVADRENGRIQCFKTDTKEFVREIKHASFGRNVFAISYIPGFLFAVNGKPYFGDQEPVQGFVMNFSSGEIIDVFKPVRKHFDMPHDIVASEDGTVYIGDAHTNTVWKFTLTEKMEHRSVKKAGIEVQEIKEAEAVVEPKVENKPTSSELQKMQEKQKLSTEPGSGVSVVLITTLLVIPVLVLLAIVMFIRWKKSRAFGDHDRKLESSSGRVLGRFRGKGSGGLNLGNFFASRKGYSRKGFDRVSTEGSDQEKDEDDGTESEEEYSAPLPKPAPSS
In short: (§1)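 Recombinant rat type A medullary thyroid carcinoma PAM (bifunctional), 15–50 μg, in 100 mM MES/NaOH pH 6.0, 30 mM NaCl, 1% ethanol, 0.001% Triton X-100, 10 μg/mL catalase, 1.0 μM Cu(NO3)2, 5.0 mM ascorbate, ~200 μM O2, 37 °C. Substrate generally 0.3–5.0 KM,app. Initial O2 consumption rates read by oxygen monitor and fit to Michaelis–Menten.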

[2] = target: T1, Peptidylglycine alpha-amidating monooxygenase (Rattus norvegicus); assay: Ratio of Vm(app) to Km(app) for rat recombinant peptidylglycine alpha-amidating monooxygenase relative to hippuric acid; in short: as §1
[3] = target: T1, Peptidylglycine alpha-amidating monooxygenase (Rattus norvegicus); assay: Activity of rat recombinant peptidylglycine alpha-amidating monooxygenase assessed as stimulation of oxygen consumption

Compound	Ratio [1]	Activity [2]	Vmax(app) [3] [s⁻¹]
Cc1cccc(C(=O)NCC(=O)O)c1	4.7 ×10³ /M/s	0.8	6.4
O=C(O)CNC(=O)CSc1ccccc1	2.5 ×10⁴ /M/s	4	4.6
O=C(O)CNC(=O)/C=C/c1ccco1	2.8 ×10³ /M/s	0.45	3.4
CC(=O)N[C@H](C)C(=O)O	0.95 M⁻¹ s⁻¹		1.3
CC(C)SCC(=O)NCC(=O)O	8.2 ×10³ /M/s	1.3	1.8
O=C(O)CNC(=O)c1ccc(Cl)cc1	6.6 ×10³ /M/s	1.1	4.1
O=C(O)CNC(=O)SCc1ccccc1	1.2 ×10⁴ /M/s	1.9	0.69
O=C(O)CNC(=O)CNC(=O)c1ccc([N+](=O)[O-])cc1	7.6 ×10⁴ /M/s	12	8.7
Cc1ccccc1C(=O)NCC(=O)O	1.8 ×10³ /M/s	0.3	7.9
O=C(O)CNC(=O)c1cccs1	6 ×10³ /M/s	1	9.3
CC(C)CCC(=O)NCC(=O)O	2.3 ×10⁴ /M/s	3.7	6.6
O=C(O)CNC(=O)CCCCCCCc1ccccc1	7.6 ×10⁴ /M/s	12	8
O=C(O)CNC(=O)c1ccccc1O	7.1 ×10³ /M/s	1.1	4.9
O=C(O)CNC(=O)CNC(=O)CCl (ClAc-Gly-Gly-OH)	2.1 ×10⁴ /M/s	3.3	8.9
O=C(O)CNC(=O)c1ccccc1I	9.1 ×10² /M/s	0.1	3.1
O=C(O)CNC(=O)c1cccnc1		0.7	
O=C(O)CNC(=O)Nc1ccccc1	2.7 ×10⁴ /M/s	4.4	9.7
O=C(O)CNC(=O)c1cccc(Cl)c1	3.6 ×10³ /M/s	0.6	7.8

Compound	Ratio [1]	Activity [2]	Vmax(app) [3] [s⁻¹]
COc1ccc(C(=O)NCC(=O)O)cc1	6.4 ×10³ /M/s	1	5.3
O=C(O)CNC(=O)CCCCCc1ccccc1	2 ×10⁵ /M/s	32	11
O=C(O)CNC(=O)[C@@H]1CCC(=O)N1 ([pGlu]-Gly-OH)	3 ×10⁴ /M/s	4.8	9.3
O=C(O)CNC(=O)c1ccc(O)cc1	3.5 ×10³ /M/s	0.6	5.8
CC(C)[C@H](NC(=O)[C@H](Cc1ccc(O)cc1)NS(=O)(=O)c1cccc2c(N(C)C)cccc12)C(=O)N[C@H](C)C(=O)O (Dansyl-Tyr-Val-[dA]-OH)	3 ×10⁴ /M/s		0.91
C[C@@H](NC(=O)c1ccccc1)C(=O)O	3.2 M⁻¹ s⁻¹		0.27
CC(=O)NCC(=O)NCC(=O)O	5.9 ×10³ /M/s	1	8.9
Nc1ccc(C(=O)NCC(=O)O)cc1	2.2 ×10³ /M/s	0.4	5.6
CCCc1ccc(C(=O)NCC(=O)O)cc1	4.2 ×10³ /M/s	0.7	5.1
O=C(O)CNC(=O)CCCc1ccccc1	7 ×10⁴ /M/s	11	11
CC(C)(C)OC(=O)NCC(=O)NCC(=O)O (Boc-Gly-Gly-OH)	2.5 ×10⁴ /M/s	4	7.5
O=C(O)CNC(=O)c1ccc(C(F)(F)F)cc1	3.6 ×10³ /M/s	0.6	2.8
O=C(O)CNC(=O)c1c(F)cccc1F	2.3 ×10² /M/s	0.04	4.3
O=C(O)CNC(=O)CNC(=O)c1ccccc1 (Bz-Gly-Gly-OH)	1.6 ×10⁵ /M/s	26	12
O=C(O)CNC(=O)/C=C/c1ccccc1	3.6 ×10⁴ /M/s	5.8	8.4
CC(Cc1ccccc1)C(=O)NCC(=O)O (stereo not drawn)	4.3 ×10³ /M/s	0.69	18
CC(=O)NCC(=O)O		0.1	
